Data from ChEMBL document CHEMBL3046055, “Synthesis and herbicidal activity of novel N-(2,2,2)-trifluoroethylpyrazole derivatives” (J Agric Food Chem, 2010).

Experiments:
Zea mays [1] = test: Toxicity against Zea mays var. SHEN DAN 17 (maize) assessed induction of crop injury at 300 g ai/ha using pre-emergence treatment protocol under field trials conditions measured 30 days post soil treatment; format: organism-based; conditions: in vivo, other, 720 h
Procedure, shortened: (§1)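 Pre-emergence application to soil surface within 24 h after maize planting, at 300, 400, 600 or 800 g a.i. ha^-1. Fresh weight of aerial plant parts measured 30 days later; percentage inhibition calculated relative to water-sprayed control.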

Zea mays [2] = test: Toxicity against Zea mays var. SHEN DAN 17 (maize) assessed induction of crop injury at 600 g ai/ha using pre-emergence treatment protocol under field trials conditions measured 30 days post soil treatment; format: organism-based; conditions: in vivo, other, 720 h; procedure, shortened: as §1
Eleusine indica [3] = test: Herbicidal activity against Eleusine indica assessed as inhibition of fresh weed plant weights at 300 g ai/ha using pre-emergence treatment protocol under greenhouse conditions relative to untreated control; format: functional
Procedure, shortened: (§2)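 Pre-emergence test in plastic pots kept in a greenhouse at 22-25 °C. Fresh weight of aerial plant parts was measured 20 days later, and percent inhibition calculated relative to water-sprayed controls. Metolachlor served as the positive control. Three replicates were run per concentration.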

Echinochloa crus-galli [4] = test: Herbicidal activity against Echinochloa crus-galli (barnyard grass) assessed as inhibition of shoot growth at […] measured 7 days post treatment; format: functional; parameters: dose or concentration left out as unconfirmed; conditions: 168 h, read-out: GI
Portulaca oleracea [5] = test: Herbicidal activity against Portulaca oleracea assessed as inhibition of fresh weed plant weights at 600 g ai/ha using pre-emergence treatment protocol under field trials conditions measured 30 days post soil treatment relative to untreated control; format: functional; conditions: 720 h
Procedure, shortened: (§3)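 Field pre-emergence trial. Treatments were applied to the soil surface within 24 h after maize planting, at 300, 400, 600 and 800 g a.i. ha^-1. Fresh weight of aerial plant parts was measured 30 days later, and percent inhibition calculated relative to the water-sprayed control.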

Eleusine indica [6] = test: Herbicidal activity against Eleusine indica assessed as inhibition of fresh weed plant weights at 150 g ai/ha using pre-emergence treatment protocol under greenhouse conditions relative to untreated control; format: functional; procedure, shortened: as §2
Zea mays [7] = test: Toxicity against Zea mays var. SHEN DAN 17 (maize) assessed as inhibition of fresh weed plant weights at 600 g ai/ha using pre-emergence treatment protocol under greenhouse conditions relative to untreated control; format: organism-based; conditions: in vivo, other; procedure, shortened: as §2
Convolvulus arvensis [8] = test: Herbicidal activity against Convolvulus arvensis assessed as inhibition of fresh weed plant weights at 800 g ai/ha using pre-emergence treatment protocol under field trials conditions measured 30 days post soil treatment relative to untreated control; format: functional; conditions: 720 h; procedure, shortened: as §3
Echinochloa crus-galli [9] = test: Herbicidal activity against Echinochloa crus-galli (barnyard grass) assessed as inhibition of root growth at […] measured 7 days post treatment; format: functional; parameters: dose or concentration left out as unconfirmed; conditions: 168 h, read-out: GI
Eleusine indica [10] = test: Herbicidal activity against Eleusine indica assessed as inhibition of fresh weed plant weights at 400 g ai/ha using pre-emergence treatment protocol under field trials conditions measured 30 days post soil treatment relative to untreated control; format: functional; conditions: 720 h; procedure, shortened: as §3
Zea mays [11] = test: Toxicity against Zea mays var. SHEN DAN 17 (maize) assessed induction of crop injury at 400 g ai/ha using pre-emergence treatment protocol under field trials conditions measured 30 days post soil treatment; format: organism-based; conditions: in vivo, other, 720 h; procedure, shortened: as §1
Echinochloa crus-galli [12] = test: Herbicidal activity against Echinochloa crus-galli (barnyard grass) assessed as inhibition of fresh weed plant weights at 600 g ai/ha using pre-emergence treatment protocol under greenhouse conditions relative to untreated control; format: functional; procedure, shortened: as §2
Convolvulus arvensis [13] = test: Herbicidal activity against Convolvulus arvensis assessed as inhibition of fresh weed plant weights at 300 g ai/ha using pre-emergence treatment protocol under field trials conditions measured 30 days post soil treatment relative to untreated control; format: functional; conditions: 720 h; procedure, shortened: as §3
Convolvulus arvensis [14] = test: Herbicidal activity against Convolvulus arvensis assessed as inhibition of fresh weed plant weights at 400 g ai/ha using pre-emergence treatment protocol under field trials conditions measured 30 days post soil treatment relative to untreated control; format: functional; conditions: 720 h; procedure, shortened: as §3
Portulaca oleracea [15] = test: Herbicidal activity against Portulaca oleracea assessed as inhibition of fresh weed plant weights at 800 g ai/ha using pre-emergence treatment protocol under field trials conditions measured 30 days post soil treatment relative to untreated control; format: functional; conditions: 720 h; procedure, shortened: as §3
Echinochloa crus-galli [16] = test: Herbicidal activity against Echinochloa crus-galli (barnyard grass) assessed as inhibition of fresh weed plant weights at 150 g ai/ha using pre-emergence treatment protocol under greenhouse conditions relative to untreated control; format: functional; procedure, shortened: as §2

Cc1nn(CC(F)(F)F)c(CS(=O)(=O)C2=NOC(C)(C)C2)c1Cl
Activity (Zea mays [1]): 0%
Activity (Zea mays [2]): 0%
inhibition at 300 g/ha (Eleusine indica [3]): 99%
inhibition of growth (Echinochloa crus-galli [4]): 84%
inhibition at 600 g/ha (Portulaca oleracea [5]): 95%
inhibition at 150 g/ha (Eleusine indica [6]): 97%
inhibition (INH) (Zea mays [7]): 1%
inhibition at 800 g/ha (Convolvulus arvensis [8]): 40%
inhibition of growth (Echinochloa crus-galli [9]): 62%
inhibition at 400 g/ha (Eleusine indica [10]): 98%
Activity (Zea mays [11]): 0%
inhibition at 600 g/ha (Echinochloa crus-galli [12]): 100%
inhibition at 300 g/ha (Convolvulus arvensis [13]): 14%
inhibition at 400 g/ha (Convolvulus arvensis [14]): 16%
inhibition at 800 g/ha (Portulaca oleracea [15]): 100%
inhibition at 150 g/ha (Echinochloa crus-galli [16]): 100%
